ChEMBL document CHEMBL2177065, “14-Alkoxy- and 14-acyloxypyridomorphinans: μ agonist/δ antagonist opioid analgesics with diminished tolerance and dependence side effects” (J Med Chem, 2012)
The source made the active and inactive calls.

Experiments:
Mus musculus [1] = test: Antinociceptive activity in icv dosed ICR mouse assessed as warm-water tail-withdrawal latency administered bid for 3 days; assay type: functional
Mus musculus [2] = test: Antinociceptive activity in ICR mouse assessed as warm-water tail-withdrawal latency at 0.1 to 100 nmol, icv bid for 3 days relative to naive control; assay type: functional
Mus musculus [3] = test: Antinociceptive activity in ICR mouse assessed as warm-water tail-withdrawal latency at 10 nmol, icv by tail flick assay; assay type: functional
How it was run: (§1)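 Male ICR mice dosed i.c.v. in 5 µL (test compounds in 100% DMSO, morphine in water) under light ether anaesthesia. Tail withdrawal from 55 °C water, 10 s cutoff, tested 10–180 min post-injection. %MPE computed against pre-drug baseline. A50 with 95% confidence limits by linear regression at time of peak effect.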

Mus musculus [4] = test: Antinociceptive activity in icv dosed ICR mouse assessed as warm-water tail-withdrawal latency by tail flick assay; assay type: functional; how it was run: as §1
CHO [5] = test: Activity at human MOR/mouse DOR expressed in CHO cells assessed as increase in forskolin-stimulated cAMP accumulation at 1 uM after drug exposure for 20 hrs followed by washout in the presence of naloxone; assay type: functional, cell-based
How it was run: (§2)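 MOR/DOR co-expressing CHO cells (mouse N-cMyc DOR + human MOR) exposed 20 h to drug, then washed three times with serum-free medium and preincubated 20 min at 37 °C with IBMX 500 µM. Then 10 min at 37 °C with forskolin 100 µM/IBMX 500 µM, with or without 10 µM naloxone. Read-out was cAMP by [3H]cAMP–protein kinase binding against a standard curve. Mean of n=3.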

CHO [6] = test: Activity at human MOR/mouse DOR expressed in CHO cells assessed as increase in forskolin-stimulated cAMP accumulation at 1 uM after drug exposure for 20 hrs followed by washout; assay type: functional, cell-based; how it was run: as §2
CHO [7] = test: Activity at human MOR/mouse DOR expressed in CHO cells assessed as increase in forskolin-stimulated cAMP accumulation at 30 nM after drug exposure for 20 hrs followed by washout in the presence of naloxone; assay type: functional, cell-based; how it was run: as §2
[8] = target: T1, Kappa-type opioid receptor (Homo sapiens, UniProt P41145); test: Agonist activity at human kappa opioid receptor expressed in CHO cells assessed as [35S]GTPgammaS binding at 10 uM by scintillation counting analysis; assay type: functional, cell-based
How it was run: (§3)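 Human KOR or MOR in CHO cell membranes (50 µg protein), 3 h at 25 °C, pH 7.4 Tris buffer with 100 mM NaCl, 10 mM MgCl2, 1 mM EDTA, 1 mM DTT, 0.1% BSA, GDP 40 µM and [35S]GTP-γ-S 50 pM. Stimulation = (S−B)/B×100, with Emax relative to U69,593 (KOR) or DAMGO (MOR). Curves were ten points, ≥3 experiments pooled. Antagonist Ke was taken from the shift in standard agonist EC50.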

Mus musculus [9] = test: Antinociceptive activity in icv dosed ICR mouse assessed as warm-water tail-withdrawal latency by tail flick assay in presence of naloxone; assay type: functional, organism-based
Mus musculus [10] = test: Antinociceptive activity in ICR mouse assessed as warm-water tail-withdrawal latency at 1 nmol, icv by tail flick assay; assay type: functional; how it was run: as §1
CHO [11] = test: Activity at human MOR/mouse DOR expressed in CHO cells assessed as increase in forskolin-stimulated cAMP accumulation at 30 nM after drug exposure for 20 hrs followed by washout; assay type: functional, cell-based; how it was run: as §2
[12] = Activity at human MOR/mouse DOR expressed in CHO cells assessed as inhibition of DAMGO-mediated forskolin-stimulated cAMP accumulation at 30 nM after 20 hrs by scintillation counting analysis; assay type: functional
How it was run: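 CHO cells stably co-expressing human MOR and cMyc-tagged mouse DOR were pretreated 20 h with 30 nM drug or medium, then washed. They were preincubated 20 min with 500 µM IBMX, then given 15 min with IBMX, 100 µM forskolin and graded DAMGO at 37 °C. cAMP was measured by [3H]cAMP–protein kinase binding against a standard curve.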

[13] = Activity at human MOR/mouse DOR expressed in CHO cells assessed as inhibition of DAMGO-mediated forskolin-stimulated cAMP accumulation after 20 hrs by scintillation counting analysis relative to morphine; assay type: functional
How it was run: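 CHO cells stably co-expressing human MOR and N-cMyc-tagged mouse DOR, treated 20 h with drug (morphine 1 µM; test compounds 30 nM) or medium. Cells washed, 20 min in serum-free medium with 500 µM IBMX at 37 °C, then 15 min with IBMX plus 100 µM forskolin and graded DAMGO. Acid-extracted cAMP measured by [³H]cAMP protein-kinase binding competition. DAMGO EC₅₀ expressed as fold over control cells; n=3.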

Mu-type opioid receptor [14] = target: T2, Mu-type opioid receptor (Homo sapiens, UniProt P35372); test: Agonist activity at human mu opioid receptor expressed in CHO cells assessed as [35S]GTPgammaS binding by scintillation counting analysis relative to DAMGO; assay type: functional, cell-based; how it was run: as §3
Mu-type opioid receptor [15] = target: T2, Mu-type opioid receptor; test: Agonist activity at human mu opioid receptor expressed in CHO cells assessed as [35S]GTPgammaS binding by scintillation counting analysis; assay type: functional, cell-based; how it was run: as §3
[16] = Agonist activity at delta opioid receptor expressed in rat/mouse NG108-15 cells assessed as [35S]GTPgammaS binding by scintillation counting analysis relative to DADLE; assay type: functional, cell-based
How it was run: as §3, with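 “NG108-15” for “Human KOR or MOR in CHO”, “pM. Nonspecific binding with 40 µM GTP-γ-S; filtration and scintillation counting.” for “pM.”, “DADLE.” for “U69,593 (KOR) or DAMGO (MOR).”, “pooled.” for “pooled. Antagonist”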

Homo sapiens [17] = organism: Homo sapiens; test: Selectivity ratio of Ki for human kappa opioid receptor to Ki for human delta opioid receptor
Homo sapiens [18] = organism: Homo sapiens; test: Selectivity ratio of Ki for human mu opioid receptor to Ki for human delta opioid receptor
[19] = target: T1, Kappa-type opioid receptor; test: Displacement of [3H]U69,593 from human kappa opioid receptor expressed in CHO cells by scintillation counting analysis; assay type: cell-based
Mu-type opioid receptor [20] = target: T2, Mu-type opioid receptor; test: Displacement of [3H]DAMGO from human mu opioid receptor expressed in CHO cells by scintillation counting analysis; assay type: cell-based
[21] = target: Delta-type opioid receptor (Homo sapiens, UniProt P41143); test: Displacement of [3H]DADLE from human delta opioid receptor expressed in CHO cells by scintillation counting analysis; assay type: cell-based
cells = conditions: CHO, 20 h

T2 sequence (P35372 whole entry): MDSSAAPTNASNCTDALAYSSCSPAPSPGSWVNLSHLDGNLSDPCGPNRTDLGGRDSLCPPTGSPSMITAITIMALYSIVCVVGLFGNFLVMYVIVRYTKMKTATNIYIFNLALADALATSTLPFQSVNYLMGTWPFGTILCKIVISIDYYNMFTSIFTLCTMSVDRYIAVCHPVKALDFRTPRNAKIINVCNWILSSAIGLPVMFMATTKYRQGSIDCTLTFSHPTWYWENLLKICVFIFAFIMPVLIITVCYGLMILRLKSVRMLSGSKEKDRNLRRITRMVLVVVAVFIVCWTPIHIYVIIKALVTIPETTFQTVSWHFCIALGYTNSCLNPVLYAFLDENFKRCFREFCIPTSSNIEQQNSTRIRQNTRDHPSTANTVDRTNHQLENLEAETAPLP
T1 sequence (P41145 whole entry): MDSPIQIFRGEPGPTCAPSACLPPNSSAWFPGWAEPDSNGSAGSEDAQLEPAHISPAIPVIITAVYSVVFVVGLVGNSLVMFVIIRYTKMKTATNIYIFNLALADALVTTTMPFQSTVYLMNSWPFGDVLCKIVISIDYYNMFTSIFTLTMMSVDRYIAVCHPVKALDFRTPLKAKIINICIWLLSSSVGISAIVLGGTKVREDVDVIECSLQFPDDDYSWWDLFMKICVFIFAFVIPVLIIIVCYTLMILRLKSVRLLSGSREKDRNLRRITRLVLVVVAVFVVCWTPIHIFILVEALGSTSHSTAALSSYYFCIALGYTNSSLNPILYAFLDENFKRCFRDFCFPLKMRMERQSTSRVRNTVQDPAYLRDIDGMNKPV
Chain of Delta-type opioid receptor (P41143 whole entry): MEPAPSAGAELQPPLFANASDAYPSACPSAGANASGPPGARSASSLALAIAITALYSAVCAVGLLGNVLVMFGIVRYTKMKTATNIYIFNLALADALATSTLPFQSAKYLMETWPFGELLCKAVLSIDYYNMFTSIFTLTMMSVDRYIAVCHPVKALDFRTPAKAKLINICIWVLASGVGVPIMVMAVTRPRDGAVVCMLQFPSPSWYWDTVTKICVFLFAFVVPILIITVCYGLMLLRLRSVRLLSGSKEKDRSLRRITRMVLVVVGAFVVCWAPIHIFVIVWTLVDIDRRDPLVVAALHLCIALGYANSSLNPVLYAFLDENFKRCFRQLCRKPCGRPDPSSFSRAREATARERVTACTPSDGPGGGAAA

CN1CC[C@]23c4c5ccc(O)c4O[C@H]2[C@@H](O)C=C[C@H]3[C@H]1C5 [MORPHINE]
A50 (Mus musculus [1]): 19.04 nmol
fold change (FC) (Mus musculus [2]): 44
%max (Mus musculus [3]): 100%
A50 (Mus musculus [4]): 0.43 nmol
Activity (CHO [5]): Active
Activity (CHO [6]): Active

CN1CC[C@]23c4c5ccc(O)c4O[C@H]2c2ncc(-c4ccc(Cl)cc4)cc2C[C@@]3(OCCCc2ccccc2)[C@H]1C5
Activity (CHO [7]): Active
Activity [8]: inactive
Activity (Mus musculus [9]): inactive
%max (Mus musculus [10]): 92%
A50 (Mus musculus [4]): 0.23 nmol
Activity (Mus musculus [4]): Dose-dependent effect
Activity (CHO [11]): Active
Emax at 0.03 µM [12]: 20%
fold change (FC) [13]: 7
Emax (Mu-type opioid receptor [14]): 125%
EC50 (Mu-type opioid receptor [15]): 2.15 nM
Emax [16]: 85%
Ratio Ki (Homo sapiens [17]): 1.5
Ratio Ki (Homo sapiens [18]): 0.52
Ki [19]: 1.53 nM
Ki (Mu-type opioid receptor [20]): 0.54 nM
Ki [21]: 1.04 nM
EC50 (cells): 0.34 nM
